Results of several laboratories.
Compare with care: the assays were run in different laboratories.
RET V804M: Proto-oncogene tyrosine-protein kinase receptor Ret (RET, Homo sapiens, UniProt P07949, V804M)
RET: Proto-oncogene tyrosine-protein kinase receptor Ret (RET, Homo sapiens, UniProt P07949)

SMILES	target	assay	conditions	measurement	result
Cc1ccc(NC(=O)c2ccnc(C(F)(F)F)c2)cc1-c1cc(OCCO)nc(N2CCOCC2)c1	RET V804M	binding	1 µM	remaining binding	98%
CO[C@@H]1[C@H](N(C)C(=O)c2ccccc2)C[C@H]2O[C@]1(C)n1c3ccccc3c3c4c(c5c6ccccc6n2c5c31)C(=O)NC4	RET	enzyme activity, inhibitor	1 µM	inhibition	95%
C1=C/COCc2cc(ccc2OCCN2CCCC2)Nc2nccc(n2)-c2cccc(c2)COC/1	Proto-oncogene tyrosine-protein kinase receptor Ret (RET, Homo sapiens, UniProt P07949, M918T)	binding	0.1 µM	remaining binding	100%
COc1ccc2oc(-c3ccc4nc(N)oc4c3)c/c(=N\c3ccccc3NC(=O)CCN)c2c1	RET	binding	1 µM	remaining binding	109%
CC#CC(=O)N1CCC[C@H]1c1nc(-c2ccc(C(=O)Nc3ccccn3)cc2)c2c(N)nccn12	RET	enzyme activity, inhibitor	1 µM	inhibition	7%
CCCCC(=O)Nc1ccc(-c2ccc3ncn(CCC)c(=O)c3c2)cn1	Proto-oncogene tyrosine-protein kinase receptor Ret (RET, Homo sapiens, UniProt P07949, V804L)	binding, competition with immobilised ligand	0.5 µM	remaining binding	100%
CN1CCN(C(=O)c2ccc(NC(=O)Nc3ccc(N(C)c4ccnc(Nc5ccc(CS(C)(=O)=O)cc5)n4)cc3)cc2)CC1	RET V804M	binding	1 µM	remaining binding	0.5%
N#Cc1ccc(NC(=O)Nc2ccccc2)cc1	RET	cell-free assay, competition with immobilised ligand	25 µM	remaining binding	100%
